Active and inactive are the calls of the source. The rule behind the calls is not given here.
Columns and labels:
Format in all cases: cell-based
Conditions in all cases: HepG2
[1] = target: T1, Thyroid hormone receptor alpha (Homo sapiens) (UniProt P10827); test: Increase in transcriptional activity of TRalpha ligand binding domain expressed in human Hep G2 cells co-transfected with Gal4-DBD by luciferase reporter gene assay
T1 sequence (whole entry): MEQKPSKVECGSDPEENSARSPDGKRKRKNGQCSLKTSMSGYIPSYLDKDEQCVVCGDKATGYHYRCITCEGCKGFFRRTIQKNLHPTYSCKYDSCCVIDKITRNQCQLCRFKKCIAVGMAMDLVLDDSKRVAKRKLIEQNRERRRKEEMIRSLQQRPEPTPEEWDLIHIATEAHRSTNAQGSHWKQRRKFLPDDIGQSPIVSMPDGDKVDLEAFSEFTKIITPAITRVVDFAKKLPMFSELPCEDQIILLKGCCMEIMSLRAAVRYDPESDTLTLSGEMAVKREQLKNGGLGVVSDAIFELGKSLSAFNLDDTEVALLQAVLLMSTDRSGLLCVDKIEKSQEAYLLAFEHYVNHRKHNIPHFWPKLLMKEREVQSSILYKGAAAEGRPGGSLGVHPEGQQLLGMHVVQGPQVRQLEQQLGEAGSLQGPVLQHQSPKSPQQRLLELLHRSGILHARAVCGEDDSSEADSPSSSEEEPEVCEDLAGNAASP
Method in brief: (§1)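 HepG2 cells transfected for 4 h by calcium phosphate coprecipitation with 100 ng pGal4UAS-luciferase, 50 ng Gal4-LBD receptor vector and 300 ng CMV-β-galactosidase plasmid for normalization. Cells were washed in PBS, then refed with serum-free DMEM/F-12 containing penicillin/streptomycin and compound or 0.1% ethanol vehicle for 20 h. Luciferase read-out was normalized to β-galactosidase. Experiments were repeated at least three times.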

[2] = target: T2, Retinoic acid receptor RXR-alpha (Homo sapiens) (UniProt P19793); test: Increase in transcriptional activity of RXRalpha ligand binding domain expressed in human Hep G2 cells co-transfected with Gal4-DBD by luciferase reporter gene assay; method in brief: as §1
T2 sequence (whole entry): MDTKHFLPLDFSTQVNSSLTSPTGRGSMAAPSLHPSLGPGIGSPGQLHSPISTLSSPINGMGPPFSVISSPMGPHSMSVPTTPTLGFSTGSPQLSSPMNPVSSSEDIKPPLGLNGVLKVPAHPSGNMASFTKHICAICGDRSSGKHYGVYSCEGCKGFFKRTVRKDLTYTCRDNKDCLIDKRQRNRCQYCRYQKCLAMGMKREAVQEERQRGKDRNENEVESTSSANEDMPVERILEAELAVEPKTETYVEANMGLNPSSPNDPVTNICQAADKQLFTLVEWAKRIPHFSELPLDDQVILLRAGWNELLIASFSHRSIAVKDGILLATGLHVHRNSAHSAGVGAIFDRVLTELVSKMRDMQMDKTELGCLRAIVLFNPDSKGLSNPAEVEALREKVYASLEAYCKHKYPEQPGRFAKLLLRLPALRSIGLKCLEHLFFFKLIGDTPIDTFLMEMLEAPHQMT

[3] = target: T3, Oxysterols receptor LXR-beta (Homo sapiens) (UniProt P55055); test: Increase in transcriptional activity of LXRbeta ligand binding domain expressed in human Hep G2 cells co-transfected with Gal4-DBD by luciferase reporter gene assay; method in brief: as §1
T3 sequence (whole entry): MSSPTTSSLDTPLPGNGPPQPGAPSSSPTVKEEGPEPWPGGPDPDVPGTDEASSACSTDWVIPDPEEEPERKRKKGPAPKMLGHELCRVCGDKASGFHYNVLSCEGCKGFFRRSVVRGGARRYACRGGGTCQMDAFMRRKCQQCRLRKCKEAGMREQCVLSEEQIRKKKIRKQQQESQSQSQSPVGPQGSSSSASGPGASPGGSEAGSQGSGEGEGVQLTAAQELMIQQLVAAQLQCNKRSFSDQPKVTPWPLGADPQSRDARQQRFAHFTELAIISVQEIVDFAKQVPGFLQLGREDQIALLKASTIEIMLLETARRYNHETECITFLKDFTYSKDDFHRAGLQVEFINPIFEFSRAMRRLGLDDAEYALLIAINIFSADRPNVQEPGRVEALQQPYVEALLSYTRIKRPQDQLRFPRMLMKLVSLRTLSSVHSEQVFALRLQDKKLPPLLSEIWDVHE

[4] = target: T4, Bile acid receptor (Homo sapiens) (UniProt Q96RI1); test: Increase in transcriptional activity of FXR ligand binding domain expressed in human Hep G2 cells co-transfected with Gal4-DBD by luciferase reporter gene assay; method in brief: as §1
T4 sequence (whole entry): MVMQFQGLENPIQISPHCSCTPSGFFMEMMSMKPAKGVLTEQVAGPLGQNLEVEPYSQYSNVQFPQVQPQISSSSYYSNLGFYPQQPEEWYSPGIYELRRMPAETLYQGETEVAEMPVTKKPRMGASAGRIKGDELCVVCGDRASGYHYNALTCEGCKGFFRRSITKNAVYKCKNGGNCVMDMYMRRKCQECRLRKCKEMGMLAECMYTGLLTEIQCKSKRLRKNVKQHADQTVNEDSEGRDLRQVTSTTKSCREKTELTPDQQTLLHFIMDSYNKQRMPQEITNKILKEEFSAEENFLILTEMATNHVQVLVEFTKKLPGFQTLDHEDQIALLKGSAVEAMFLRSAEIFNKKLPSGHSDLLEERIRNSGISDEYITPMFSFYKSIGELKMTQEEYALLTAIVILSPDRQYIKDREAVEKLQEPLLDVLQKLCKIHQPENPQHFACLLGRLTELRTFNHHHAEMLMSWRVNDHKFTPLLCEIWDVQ

[5] = target: T5, Peroxisome proliferator-activated receptor alpha (Homo sapiens) (UniProt Q07869); test: Agonist activity at human PPARalpha ligand binding domain expressed in human Hep G2 cells co-transfected with Gal4-DBD by luciferase reporter gene assay relative to Wy 14,643
T5 sequence (whole entry): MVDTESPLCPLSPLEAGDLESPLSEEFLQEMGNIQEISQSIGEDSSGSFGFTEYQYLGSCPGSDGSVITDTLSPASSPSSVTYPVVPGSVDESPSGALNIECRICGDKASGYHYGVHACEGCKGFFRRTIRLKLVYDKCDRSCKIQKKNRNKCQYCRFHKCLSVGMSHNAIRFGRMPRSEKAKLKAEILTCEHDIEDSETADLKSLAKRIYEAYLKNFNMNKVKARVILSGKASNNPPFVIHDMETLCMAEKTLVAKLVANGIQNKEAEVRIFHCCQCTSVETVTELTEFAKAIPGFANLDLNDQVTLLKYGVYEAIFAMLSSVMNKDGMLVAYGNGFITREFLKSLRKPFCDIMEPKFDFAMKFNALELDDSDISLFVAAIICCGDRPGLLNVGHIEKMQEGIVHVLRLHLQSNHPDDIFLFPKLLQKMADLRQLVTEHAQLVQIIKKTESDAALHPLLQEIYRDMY
Method in brief: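 HepG2 cells received the Gal4-receptor LBD construct (50 ng), pGal4UAS-luciferase (100 ng) and pCMVβ (300 ng) by calcium phosphate coprecipitation for 4 h. They were then treated in serum-free DMEM/F-12 with ligand or 0.1% ethanol for 20 h. Luciferase was normalized to β-galactosidase, and efficacy was expressed as percent of the Wy 14,643 maximum (100%). Values are mean ± SEM of 3–5 experiments in triplicate.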

Compound | Activity [1] | Activity [2] | Activity [3] | Activity [4] | Efficacy [5] | Activity [5]
O=C(O)[C@H](Cc1ccccc1)Oc1ccc(-c2ccccc2)cc1 | inactive | inactive | inactive | inactive | 100% | 
O=C(O)[C@@H](Cc1ccccc1)Oc1ccc(-c2ccccc2)cc1 | inactive | inactive | inactive | inactive |  | inactive

— ChEMBL document CHEMBL1151755, “Crystal structure of the peroxisome proliferator-activated receptor gamma (PPARgamma) ligand binding domain complexed with a novel partial agonist: a new region of the hydrophobic pocket could be exploited for drug design” (J Med Chem, 2008)
